Measured values reported in ChEMBL document CHEMBL1134346, “Labeling and evaluation of N-[11C]methylated quinoline-2-carboxamides as potential radioligands for visualization of peripheral benzodiazepine receptors” (J Med Chem, 2001).

species: Rattus norvegicus; assay: Tissue (cortex) distribution in Albino male CD rats after 30 minutes expressed as percent of injected dose per gram of organ.; format: ADME, organism-based; settings: in vivo, 0.5 h
How it was run: (§1)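 Radioligand given in saline into tail vein of male albino CD rats (225-250 g); 100-200 µCi per animal, 1-2 Ci/µmol at injection depending on radioligand. Three rats per time point were decapitated under light ether anaesthesia. Blood, plasma, brain regions and washed organs were weighed and gamma-counted. Uptake is %I.D./g tissue, mean ± SD.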

Structure (SMILES) | I.D./g
CCC(C)N(C)C(=O)c1nc2ccccc2c(-c2ccccc2)c1C (stereo not given) | 0.07%

species: Rattus norvegicus; assay: Tissue (cortex) distribution in Albino male CD rats after 5 minutes expressed as percent of injected dose per gram of organ.; format: ADME, organism-based; settings: in vivo; how it was run: as §1

Structure (SMILES) | I.D./g
CCC(C)N(C)C(=O)c1nc2ccccc2c(-c2ccccc2)c1C (stereo not given) | 0.12%

species: Rattus norvegicus; assay: Tissue (cortex) distribution in Albino male CD rats after 90 minutes expressed as percent of injected dose per gram of organ.; format: ADME, organism-based; settings: in vivo, 1.5 h; how it was run: as §1

Structure (SMILES) | I.D./g
CCC(C)N(C)C(=O)c1nc2ccccc2c(-c2ccccc2)c1C (stereo not given) | 0.03%

molecular target: Translocator protein (Rattus norvegicus) (UniProt P16257); assay: Tissue (heart) concentration of radioactivity at 30 min post-injection into Albino male CD rats after pretreatment with cold PK 11195.; format: functional; settings: not given
How it was run: (§2)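 Separate groups of five rats received tail-vein PK 11195 (1.4-1.6 mg; 5 mg/kg) in 30 µL DMSO:EtOH 1:1, or vehicle alone, immediately before iv radioligand (90-170 µCi in saline, 0.9-1 Ci/µmol). Rats were decapitated at 30 min and tissues gamma-counted; values are %I.D./g.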

Translocator protein (Rattus norvegicus), sequence (P16257 whole entry, looked up): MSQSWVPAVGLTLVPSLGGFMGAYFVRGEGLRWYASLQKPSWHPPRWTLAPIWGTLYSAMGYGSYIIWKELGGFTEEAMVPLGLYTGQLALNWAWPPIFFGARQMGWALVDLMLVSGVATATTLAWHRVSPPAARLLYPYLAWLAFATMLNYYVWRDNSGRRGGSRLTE

Structure (SMILES) | I.D./g
CCC(C)N(C)C(=O)c1nc2ccccc2c(-c2ccccc2)c1C (stereo not given) | < 0.13%

species: Rattus norvegicus; assay: Tissue (muscle) distribution in Albino male CD rats after 90 minutes expressed as percent of injected dose per gram of organ.; format: ADME, organism-based; settings: in vivo, 1.5 h
How it was run: (§3)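 Male albino CD rats (225-250 g) received the 11C-labelled radioligand in saline by tail-vein injection. Three rats per time point were decapitated under light ether anaesthesia at 5, 15, 30, 60 or 90 min. Blood was collected heparinized and plasma separated by centrifugation. The pituitary was dissected from the brain. Lung, liver (three-lobe pieces) and right deltoid muscle were sampled, washed in cold saline, gamma-counted and weighed. Results are %I.D./g.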

Structure (SMILES) | I.D./g
CCC(C)N(C)C(=O)c1nc2ccccc2c(-c2ccccc2)c1C (stereo not given) | 0.12%

molecular target: Translocator protein (Rattus norvegicus) (UniProt P16257); assay: Tissue (pituitary) concentration of radioactivity at 30 min post-injection into Albino male CD rats after pretreatment with cold PK 11195.; format: functional, tissue-based; settings: Pituitary gland
How it was run: (§4)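 Blocking study in male albino CD rats, five per group. Immediately before the 11C radioligand (in saline, i.v. tail vein), rats received 30 µL tail-vein PK 11195 (5 mg/kg; 1.4-1.6 mg) in DMSO:EtOH 1:1, or vehicle. Rats were decapitated at 30 min. Tissues were dissected, washed, gamma-counted and weighed as in the biodistribution study. Results are %I.D./g.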

Structure (SMILES) | I.D./g
CCC(C)N(C)C(=O)c1nc2ccccc2c(-c2ccccc2)c1C (stereo not given) | < 0.07%

species: Rattus norvegicus; assay: Tissue (pituitary) distribution in Albino male CD rats after 90 minutes expressed as percent of injected dose per gram of organ.; format: ADME, organism-based, Pituitary gland; settings: in vivo, 1.5 h; how it was run: as §3

Structure (SMILES) | I.D./g
CCC(C)N(C)C(=O)c1nc2ccccc2c(-c2ccccc2)c1C (stereo not given) | 0.2%

species: Rattus norvegicus; assay: Tissue (plasma) distribution in Albino male CD rats after 60 minutes expressed as percent of injected dose per gram of organ.; format: ADME, organism-based; settings: in vivo, 1 h; how it was run: as §3

Structure (SMILES) | I.D./g
CCC(C)N(C)C(=O)c1nc2ccccc2c(-c2ccccc2)c1C (stereo not given) | 0.03%

molecular target: Translocator protein (Rattus norvegicus) (UniProt P16257); assay: Tissue (spleen) concentration of radioactivity at 30 min post-injection into Albino male CD rats after pretreatment with cold PK 11195.; format: functional, tissue-based; settings: not given; how it was run: as §4

Structure (SMILES) | I.D./g
CCC(C)N(C)C(=O)c1nc2ccccc2c(-c2ccccc2)c1C (stereo not given) | < 0.11%

species: Rattus norvegicus; assay: Tissue (heart) distribution in Albino male CD rats after 30 minutes expressed as percent of injected dose per gram of organ.; format: ADME, organism-based; settings: in vivo, 0.5 h; how it was run: as §1

Structure (SMILES) | I.D./g
CCC(C)N(C)C(=O)c1nc2ccccc2c(-c2ccccc2)c1C (stereo not given) | 1.21%

species: Rattus norvegicus; assay: Tissue (heart) distribution in Albino male CD rats after 5 minutes expressed as percent of injected dose per gram of organ.; format: ADME, organism-based; settings: in vivo; how it was run: as §1

Structure (SMILES) | I.D./g
CCC(C)N(C)C(=O)c1nc2ccccc2c(-c2ccccc2)c1C (stereo not given) | 0.86%

species: Rattus norvegicus; assay: Tissue (heart) distribution in Albino male CD rats after 60 minutes expressed as percent of injected dose per gram of organ.; format: ADME, organism-based; settings: in vivo, 1 h; how it was run: as §1

Structure (SMILES) | I.D./g
CCC(C)N(C)C(=O)c1nc2ccccc2c(-c2ccccc2)c1C (stereo not given) | 1.26%

species: Rattus norvegicus; assay: Tissue (heart) distribution in Albino male CD rats after 90 minutes expressed as percent of injected dose per gram of organ.; format: ADME, organism-based; settings: in vivo, 1.5 h; how it was run: as §1

Structure (SMILES) | I.D./g
CCC(C)N(C)C(=O)c1nc2ccccc2c(-c2ccccc2)c1C (stereo not given) | 1.23%

species: Rattus norvegicus; assay: Tissue (intestine) distribution in Albino male CD rats after 60 minutes expressed as percent of injected dose per gram of organ.; format: ADME, organism-based; settings: in vivo, 1 h; how it was run: as §1

Structure (SMILES) | I.D./g
CCC(C)N(C)C(=O)c1nc2ccccc2c(-c2ccccc2)c1C (stereo not given) | 0.4%

species: Rattus norvegicus; assay: Tissue (intestine) distribution in Albino male CD rats after 90 minutes expressed as percent of injected dose per gram of organ.; format: ADME, organism-based; settings: in vivo, 1.5 h; how it was run: as §1

Structure (SMILES) | I.D./g
CCC(C)N(C)C(=O)c1nc2ccccc2c(-c2ccccc2)c1C (stereo not given) | 0.37%

species: Rattus norvegicus; assay: Tissue (kidney) distribution in Albino male CD rats after 15 minutes expressed as percent of injected dose per gram of organ.; format: ADME, organism-based; settings: in vivo, 0.25 h; how it was run: as §1

Structure (SMILES) | I.D./g
CCC(C)N(C)C(=O)c1nc2ccccc2c(-c2ccccc2)c1C (stereo not given) | 0.6%

species: Rattus norvegicus; assay: Tissue (cerebellum) distribution in Albino male CD rats after 30 minutes expressed as percent of injected dose per gram of organ.; format: ADME, organism-based; settings: in vivo, 0.5 h; how it was run: as §1

Structure (SMILES) | I.D./g
CCC(C)N(C)C(=O)c1nc2ccccc2c(-c2ccccc2)c1C (stereo not given) | 0.09%

species: Rattus norvegicus; assay: Tissue (cerebellum) distribution in Albino male CD rats after 60 minutes expressed as percent of injected dose per gram of organ.; format: ADME, organism-based; settings: in vivo, 1 h; how it was run: as §1

Structure (SMILES) | I.D./g
CCC(C)N(C)C(=O)c1nc2ccccc2c(-c2ccccc2)c1C (stereo not given) | 0.05%

molecular target: Translocator protein (Rattus norvegicus) (UniProt P16257); assay: Tissue (cortex) concentration of radioactivity at 30 min post-injection into Albino male CD rats after pretreatment with cold PK 11195.; format: functional; settings: not given; how it was run: as §2

Structure (SMILES) | I.D./g
CCC(C)N(C)C(=O)c1nc2ccccc2c(-c2ccccc2)c1C (stereo not given) | > 0.04%

species: Rattus norvegicus; assay: Tissue (lung) distribution in Albino male CD rats after 15 minutes expressed as percent of injected dose per gram of organ.; format: ADME, organism-based; settings: in vivo, 0.25 h; how it was run: as §3

Structure (SMILES) | I.D./g
CCC(C)N(C)C(=O)c1nc2ccccc2c(-c2ccccc2)c1C (stereo not given) | 2.01%
